From ChEMBL document CHEMBL3351600, “Sulfur, selenium and tellurium pseudopeptides: synthesis and biological evaluation” (Bioorg Med Chem, 2014)
pIC50: −log10 of the molar value. Active and inactive are the calls of the source. The calls are words filed in the database; no cut-off is given here.

Experiments:
[1] = Lipophilicity, log K of the compound by HPLC analysis
[2] = tested on: Staphylococcus aureus; assay: Antimicrobial activity against Staphylococcus aureus assessed as inhibition at 20 ug/6 mm disk after 1 to 2 days by agar diffusion assay; assay type: functional
Summary of the method: (§1)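 Standard agar diffusion: 6-mm paper disks loaded with 20 µg of compound were placed on inoculated plates. Inhibition-zone diameter (mm) was read after 1 and 2 days of growth.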

[3] = tested on: Escherichia coli; assay: Antimicrobial activity against Escherichia coli tolC assessed as inhibition at 20 ug/6 mm disk after 1 to 2 days by agar diffusion assay; assay type: functional; summary of the method: as §1
[4] = tested on: MCF7; assay: Cytotoxicity against human MCF7 cells assessed as cell viability after 24 hrs incubation by MTT assay; assay type: functional, cell-based; settings: MCF7, 24 h
Summary of the method: (§2)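 Cell lines came from DSMZ; primary human fibroblasts served as non-cancer controls. Cells were grown in medium with 10% FCS, seeded at 50,000 cells/ml, and grown 2 days at 37 °C, 10% CO2. Serial dilutions were then added for 24 h. MTT (final 0.5 mg/ml) was added for 2 h. Formazan was pelleted, PBS-washed, dissolved in isopropanol/0.4% HCl and read at 590 nm. Two parallel experiments were run. IC50 was taken as the concentration giving 50% of untreated-control absorbance.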

[5] = tested on: Klebsiella pneumoniae; assay: Antimicrobial activity against Klebsiella pneumoniae assessed as inhibition at 20 ug/6 mm disk after 1 to 2 days by agar diffusion assay; assay type: functional; summary of the method: as §1
[6] = tested on: Aspergillus niger; assay: Antimicrobial activity against Aspergillus niger assessed as inhibition at 20 ug/6 mm disk after 1 to 2 days by agar diffusion assay; assay type: functional; summary of the method: as §1
[7] = tested on: Pseudomonas aeruginosa; assay: Antimicrobial activity against Pseudomonas aeruginosa assessed as inhibition at 20 ug/6 mm disk after 1 to 2 days by agar diffusion assay; assay type: functional; summary of the method: as §1
[8] = Cytotoxicity against human fibroblasts assessed as cell viability after 24 hrs incubation by MTT assay; assay type: cell-based; settings: Fibroblast; summary of the method: as §2
[9] = Octanol-water partition coefficient, log P of the compound by HPLC analysis; assay type: physicochemical
Summary of the method: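 Lipophilicity was measured by reversed-phase HPLC on a Nucleosil C18 column with isocratic water/methanol (3:1) at 0.5 ml/min and UV detection at 230 and 245 nm. Dead time was set with thiourea (t0 0.728 min). Retention factor was k = (tR − t0)/t0, and log P came from a calibration against at least six reference compounds.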

[10] = tested on: Micrococcus luteus; assay: Antimicrobial activity against Micrococcus luteus assessed as inhibition at 20 ug/6 mm disk after 1 to 2 days by agar diffusion assay; assay type: functional; summary of the method: as §1
[11] = tested on: Candida albicans; assay: Antimicrobial activity against Candida albicans assessed as inhibition at 20 ug/6 mm disk after 1 to 2 days by agar diffusion assay; assay type: functional; summary of the method: as §1
[12] = tested on: A-431; assay: Cytotoxicity against human A431 cells assessed as cell viability after 24 hrs incubation by MTT assay; assay type: functional, cell-based; settings: A-431, 24 h; summary of the method: as §2
[13] = tested on: Saccharomyces cerevisiae; assay: Antimicrobial activity against Saccharomyces cerevisiae assessed as inhibition at 20 ug/6 mm disk after 1 to 2 days by agar diffusion assay; assay type: functional; summary of the method: as §1
[14] = tested on: Mycolicibacterium phlei; assay: Antimicrobial activity against Mycobacterium phlei assessed as inhibition at 20 ug/6 mm disk after 1 to 2 days by agar diffusion assay; assay type: functional; summary of the method: as §1
[15] = tested on: A-431; assay: Reduction in ROS in human A431 cells assessed as decrease in hydrogen peroxide level at 1 to 100 ng/ml after 1 hr by DCHFA assay; assay type: functional, cell-based
Summary of the method: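 A-431 cells (10^5 per well) were treated with a range of compound concentrations for 1 h. They were then loaded with DCHFA probe for 30 min in the dark. Fluorescence (ex 485/em 528 nm) was read immediately and expressed as arbitrary units per 10^5 cells.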

[16] = tested on: A-431; assay: Reduction in ROS in human A431 cells assessed as decrease in hydrogen peroxide level at 0.1 to 10 ng/ml after 1 hr by DCHFA assay; assay type: functional, cell-based
Summary of the method: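 A-431 cells were seeded at 10^5 per well and exposed to a range of compound concentrations for 1 h. They were then loaded with DCHFA probe for 30 min in the dark. Fluorescence was read immediately at ex/em 485/528 nm and expressed as arbitrary units per 10^5 cells.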

Row | Compound | log K [1] | diameter of the inhibition zone (DIZ) [2] [mm] | diameter of the inhibition zone (DIZ) [3] [mm] | pIC50 [4] | diameter of the inhibition zone (DIZ) [5] [mm] | diameter of the inhibition zone (DIZ) [6] [mm] | Retention_time [min] | diameter of the inhibition zone (DIZ) [7] [mm] | pIC50 [8] | logP [9] | diameter of the inhibition zone (DIZ) [10] [mm] | diameter of the inhibition zone (DIZ) [11] [mm] | pIC50 [12] | diameter of the inhibition zone (DIZ) [13] [mm] | diameter of the inhibition zone (DIZ) [14] [mm] | Activity [15] | Activity [16]
1 | c1ccccc1 [BENZENE] | -0.53 |  |  |  |  |  |  |  |  |  |  |  |  |  |  |  | 
2 | COc1ccc(N(CC(=O)NCCCSc2ccccc2)C(=O)c2ccccc2)cc1 | -0.03 | 0 | 0 | ≤ 4.00 | 0 | 0 | 1.407 | 0 | ≤ 4.00 | 3.1 | 0 | 0 | ≤ 4.00 | 0 | 0 | inactive | 
3 | CC(=O)Nc1ccccc1 [ACETANILIDE] | -0.94 |  |  |  |  |  | 0.811 |  |  |  |  |  |  |  |  |  | 
4 | c1ccc2c(c1)ccc1ccccc12 | 0.6 |  |  |  |  |  | 3.615 |  |  |  |  |  |  |  |  |  | 
5 | COc1ccc(N(CC(=O)NCCC[Se]c2ccccc2)C(=O)c2ccccc2)cc1 | -0.03 | 0 | 0 | ≤ 4.00 | 0 | 18 | 1.412 | 0 | ≤ 4.00 | 3.1 | 0 | 0 | ≤ 4.00 | 0 | 0 | inactive | 
6 | O=C(COC(=O)C#Cc1ccccc1)NCCC[Te]c1ccccc1 | -1.04 | 0 | 0 | 6.00 | 0 | 0 | 0.794 | 0 | 5.15 | 0.9 | 9 | 0 | 5.15 | 0 | 15 |  | Dose-dependent effect
7 | c1ccc2ccccc2c1 | 0.2 |  |  |  |  |  | 1.894 |  |  |  |  |  |  |  |  |  | 
8 | COc1ccc(N(CC(=O)NCCC[Se]c2ccccc2)C(=O)CCSC2=C(C)C(=O)c3ccccc3C2=O)cc1 | 0.55 | 0 | 0 | 5.10 | 0 | 0 | 3.297 | 0 | 4.62 | 4.23 | 7 | 0 | 4.77 | 0 | 0 |  | 
9 | COc1ccc(N(CC(=O)NCCC[Te]c2ccccc2)C(=O)/C=C/c2ccccc2)cc1 | -0.84 | 11 | 11 | 5.70 | 13 | 0 | 0.834 | 9 | 5.30 | 1.31 | 8 | 0 | 5.22 | 0 | 12 |  | Dose-dependent effect
10 | O=C(COC(=O)/C=C/c1ccccc1)NCCC[Te]c1ccccc1 | -0.06 | 0 | 0 | 6.00 | 0 | 0 | 1.356 | 0 | 4.96 | 3.01 | 7 | 0 | 5.22 | 0 | 0 |  | Dose-dependent effect
11 | Cc1ccccc1 [TOLUENE] |  |  |  |  |  |  | 1.508 |  |  |  |  |  |  |  |  |  | 
12 | NC(N)=S [THIOUREA] |  |  |  |  |  |  | 0.728 |  |  |  |  |  |  |  |  |  | 
13 | COc1ccc(N(CC(=O)NCCC[Se]c2ccccc2)C(=O)CNC(=O)OC(C)(C)C)cc1 | -0.01 | 0 | 0 | ≤ 4.00 | 0 | 0 | 1.434 | 0 | ≤ 4.00 | 3.3 | 0 | 0 | ≤ 4.00 | 0 | 0 |  | 
14 | COc1ccc(N(CC(=O)NCCCSc2ccccc2)C(=O)CCSC2=C(C)C(=O)c3ccccc3C2=O)cc1 | 0.48 | 0 | 0 | 4.80 | 0 | 0 | 2.94 | 0 | 4.59 | 4.2 | 0 | 0 | 4.77 | 0 | 0 |  | 
15 | COc1ccc(N(CC(=O)NCCCSc2ccccc2)C(=O)/C=C/c2ccccc2)cc1 | 0.39 | 0 | 0 | ≤ 4.00 | 0 | 0 | 2.514 | 0 | ≤ 4.00 | 4 | 0 | 0 | ≤ 4.00 | 0 | 15 |  | 
16 | COc1ccc(N(CC(=O)NCCCSc2ccccc2)C(=O)CNC(=O)OC(C)(C)C)cc1 | 0.3 | 0 | 0 | ≤ 4.00 | 0 | 0 | 2.17 | 0 | ≤ 4.00 | 3.12 | 0 | 0 | ≤ 4.00 | 0 | 0 |  | 
17 | COc1ccc(N(CC(=O)NCCC[Se]c2ccccc2)C(=O)C#Cc2ccccc2)cc1 | -0.25 | 0 | 0 | ≤ 4.00 | 0 | 19 | 1.134 | 0 | ≤ 4.00 | 2.6 | 0 | 0 | ≤ 4.00 | 0 | 0 |  | 
18 | Cc1ccc(C(C)C)c(O)c1 [THYMOL] | -0.12 |  |  |  |  |  | 1.285 |  |  |  |  |  |  |  |  |  | 
